Calls of active or inactive are those of the source. The calls are words filed in the database; no cut-off is given here.
Key:
[1] = Growth inhibition of human Ovarian cancer cells; assay type: functional; details: Cancer cell lines
[2] = test system: REH; experiment: Cytotoxicity against human REH cells assessed as reduction in cell viability after 24 to 72 hrs by trypan blue exclusion assay; assay type: functional, cell-based
How it was run: (§1)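 Reh, K562 and Nalm6 leukemic cells were treated with 10, 50, 100 and 250 µM or with 0.1, 0.5, 1, 5 and 10 µM (compounds dissolved in DMSO). Viability was scored by trypan blue after 24, 48 and 72 h. DMSO-treated cells served as vehicle control.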

[3] = Growth inhibition of human Breast cancer cells; assay type: functional; details: Cancer cell lines
[4] = test system: REH; experiment: Induction of apoptosis in human REH cells assessed as dead cells at 1 uM after 48 hrs using annexin-v-FITC/propidium iodide by FACS analysis (reference value: 0.03 %)
[5] = test system: REH; experiment: Induction of apoptosis in human REH cells assessed as late apoptotic cells at 1 uM after 48 hrs using annexin-v-FITC/propidium iodide by FACS analysis (reference value: 5.51 %); assay type: functional
[6] = test system: REH; experiment: Cell cycle arrest in human REH cells assessed as reduction of cells in G1 phase after 48 hrs using propidium iodide by FACS analysis; assay type: functional, cell-based
How it was run: (§2)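 Reh and Nalm6 cells exposed 48 h to 0.1, 0.5, 1 and 5 µM, harvested, stained with propidium iodide and analysed by flow cytometry. Gated fractions were sub G1, G1, S and G2. DMSO-treated cells served as vehicle control. Three independent experiments for Reh and two for Nalm6.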

[7] = Growth inhibition of human Renal cancer cells; assay type: functional; details: Cancer cell lines
[8] = Cell cycle arrest in human NALM6 cells assessed as reduction of cells in G2/M phase after 48 hrs using propidium iodide by FACS analysis; assay type: functional, cell-based; details: NALM-6; how it was run: as §2
[9] = test system: REH; experiment: Induction of apoptosis in human REH cells assessed as induction of ROS production at 5 uM after 10 mins by flow cytometric analysis (reference value: 0.33 %); assay type: functional
[10] = test system: NALM-6; experiment: Cytotoxicity against human NALM6 cells assessed as reduction in cell viability after 24 to 72 hrs by trypan blue exclusion assay; assay type: functional, cell-based; how it was run: as §1
[11] = test system: REH; experiment: Induction of apoptosis in human REH cells assessed as reduction of BID at 1 uM after 48 hrs by Western blot analysis; assay type: functional, cell-based
How it was run: (§3)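 Reh cell lysates were prepared after 48 h treatment at 500 nM and 1 µM, with DMSO-treated cells as control. Western blotting used primary antibodies against KU70, PARP1, caspase 3, BID, caspase 9, FAS and caspase 8, with tubulin also probed.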

[12] = test system: REH; experiment: Cell cycle arrest in human REH cells assessed as reduction of cells in S phase after 48 hrs using propidium iodide by FACS analysis; assay type: functional, cell-based; how it was run: as §2
[13] = test system: REH; experiment: Induction of apoptosis in human REH cells assessed as induction of ROS production at 10 uM after 10 mins by flow cytometric analysis (reference value: 0.33 %); assay type: functional
[14] = test system: REH; experiment: Induction of apoptosis in human REH cells assessed as induction of ROS production at 100 nM after 10 mins by flow cytometric analysis (reference value: 0.33 %); assay type: functional
[15] = test system: REH; experiment: Induction of apoptosis in human REH cells assessed as caspase 3 cleavage after 48 hrs by Western blot analysis; assay type: functional, cell-based; how it was run: as §3
[16] = Growth inhibition of human Prostate cancer cells; assay type: functional; details: Cancer cell lines

SMILES: O=Cc1c(-c2ccc(Br)cc2)nc2sc(Cc3ccccc3)nn12
- GI50 [1]: 4.2 µM
- TGI [1]: 41.7 µM
- Activity [2]: Dose-dependent effect
- GI50 [3]: 3.5 µM
- TGI [3]: 28.2 µM
- Activity [4]: 0.42%
- Activity [5]: 51.32%
- Activity [6]: Dose-dependent effect
- GI50 [7]: 3.2 µM
- LC50 [7]: 93.3 µM
- TGI [7]: 20 µM
- Activity [8]: Dose-dependent effect
- Activity [9]: 0.62%
- Activity [10]: Dose-dependent effect
- Activity [11]: Active
- Activity [12]: Dose-dependent effect
- Activity [13]: 0.41%
- Activity [14]: 0.77%
- Activity [15]: Dose-dependent effect
- GI50 [16]: 3 µM
- TGI [16]: 24.6 µM
